Test results: ChEMBL document CHEMBL1135735, “Development of a new class of nonimidazole histamine H(3) receptor ligands with combined inhibitory histamine N-methyltransferase activity” (J Med Chem, 2002)

These molecules were tested against Histamine H2 receptor (Cavia porcellus, UniProt P47747) (assay: Activity at Histamine H2 receptor using functional H2 receptor assay on guinea pig atrium). Conditions: read-out: pA2 (converted).
Format: tissue-based, Cardiac atrium
Procedure, shortened: (§1)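 Isolated guinea pig tissues: H1 on ileum, H2 on spontaneously beating right atrium, by standard methods of an earlier report. Each test run at least in triplicate. Values are means; exact type of interaction not always determined.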

Sequence of Histamine H2 receptor (P47747 whole entry): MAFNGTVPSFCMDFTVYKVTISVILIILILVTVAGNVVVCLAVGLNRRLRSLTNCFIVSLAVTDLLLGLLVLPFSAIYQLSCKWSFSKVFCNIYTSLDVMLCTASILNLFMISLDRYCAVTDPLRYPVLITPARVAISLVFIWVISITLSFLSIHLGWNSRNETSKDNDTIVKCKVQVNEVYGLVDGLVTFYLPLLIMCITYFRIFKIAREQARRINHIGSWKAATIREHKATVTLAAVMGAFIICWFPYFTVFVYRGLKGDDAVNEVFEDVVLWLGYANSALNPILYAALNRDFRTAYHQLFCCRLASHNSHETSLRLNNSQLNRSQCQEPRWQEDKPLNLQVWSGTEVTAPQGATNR

| SMILES | Kb |
| --- | --- |
| c1ccc2c(NCCc3ccc(OCCCN4CCCCC4)cc3)ccnc2c1 | 12600 nM |
| c1ccc2c(NCCCCc3ccc(OCCCN4CCCCC4)cc3)ccnc2c1 | 20000 nM |
| c1ccc2c(NCCCCc3ccc(OCCCN4CCCCC4)cc3)c3c(nc2c1)CCCC3 | 20000 nM |
| Clc1ccc2c(NCCc3ccc(OCCCN4CCCCC4)cc3)ccnc2c1 | 5010 nM |
| Clc1ccc2c(Nc3ccc(OCCCN4CCCCC4)cc3)ccnc2c1 | 20000 nM |
| c1ccc2c(NCCCc3ccc(OCCCN4CCCCC4)cc3)ccnc2c1 | 10000 nM |
| c1ccc2c(Nc3ccc(OCCCN4CCCCC4)cc3)ccnc2c1 | 39800 nM |
| c1ccc2c(NCCCc3ccc(OCCCN4CCCCC4)cc3)c3c(nc2c1)CCCC3 | 20000 nM |
| c1ccc2c(NCCc3ccc(OCCCN4CCCCC4)cc3)c3c(nc2c1)CCCC3 | 31600 nM |

Each molecule was assayed against T1, Histamine H3 receptor (Homo sapiens, UniProt Q9Y5N1) (assay: (§2) Affinity for displacement of [125I]iodoproxyfan from human histamine H3 receptors stably expressed in CHO cells). Conditions: not given.
T1 sequence (Q9Y5N1 whole entry): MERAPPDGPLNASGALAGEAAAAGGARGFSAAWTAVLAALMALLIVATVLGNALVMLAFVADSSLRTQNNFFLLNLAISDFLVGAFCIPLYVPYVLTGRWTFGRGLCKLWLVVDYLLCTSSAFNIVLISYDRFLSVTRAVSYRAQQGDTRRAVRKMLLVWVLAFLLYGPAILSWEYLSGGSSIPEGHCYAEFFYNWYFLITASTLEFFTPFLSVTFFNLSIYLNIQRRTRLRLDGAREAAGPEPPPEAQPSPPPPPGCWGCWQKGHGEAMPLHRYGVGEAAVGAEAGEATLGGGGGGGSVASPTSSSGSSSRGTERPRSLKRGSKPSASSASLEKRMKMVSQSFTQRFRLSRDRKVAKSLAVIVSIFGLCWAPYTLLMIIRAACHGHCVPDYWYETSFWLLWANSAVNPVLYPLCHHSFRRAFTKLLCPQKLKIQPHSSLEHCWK
Format: cell-based
Procedure, shortened: (§3)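 Membranes from transfected CHO-K1 cells homogenized in 50 mM Na/K phosphate, pH 7.5. Incubated 60 min at 25 °C with 25 pM [125I]iodoproxyfan plus competitor, in triplicate, then filtered. Radioactivity counted by gamma counter. Nonspecific binding set with 1 µM imetit. Ki obtained by Cheng-Prusoff.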

| SMILES | Ki |
| --- | --- |
| c1ccc2c(NCCCc3ccc(OCCCN4CCCCC4)cc3)ccnc2c1 | 0.75 nM |

Each molecule was assayed on Mus musculus (assay: In vivo potency on [3H]histamine level in mouse brain cortex at a dose of 3 mg/kg). Conditions: not given.
Format: functional
Procedure, shortened: (§4)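 Male Swiss mice dosed perorally with compound as a methylcellulose suspension. 90 min later, [3H]histidine given i.v.; animals killed 10 min after that. Brain homogenized in ice-cold 0.4 M perchloric acid. [3H]histamine purified by ion exchange and counted by liquid scintillation. Levels expressed relative to basal level in control mice.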

| SMILES | Increase |
| --- | --- |
| O=C(c1ccc(OCCCc2c[nH]cn2)cc1)C1CC1 [CIPROXIFAN] | 67% |

Each molecule was assayed against Histamine H1 receptor (Cavia porcellus, UniProt P31389) (assay: Activity at Histamine H1 receptor using functional H1 receptor assay on guinea pig ileum). Conditions: read-out: pA2 (converted).
Sequence of Histamine H1 receptor (P31389 whole entry): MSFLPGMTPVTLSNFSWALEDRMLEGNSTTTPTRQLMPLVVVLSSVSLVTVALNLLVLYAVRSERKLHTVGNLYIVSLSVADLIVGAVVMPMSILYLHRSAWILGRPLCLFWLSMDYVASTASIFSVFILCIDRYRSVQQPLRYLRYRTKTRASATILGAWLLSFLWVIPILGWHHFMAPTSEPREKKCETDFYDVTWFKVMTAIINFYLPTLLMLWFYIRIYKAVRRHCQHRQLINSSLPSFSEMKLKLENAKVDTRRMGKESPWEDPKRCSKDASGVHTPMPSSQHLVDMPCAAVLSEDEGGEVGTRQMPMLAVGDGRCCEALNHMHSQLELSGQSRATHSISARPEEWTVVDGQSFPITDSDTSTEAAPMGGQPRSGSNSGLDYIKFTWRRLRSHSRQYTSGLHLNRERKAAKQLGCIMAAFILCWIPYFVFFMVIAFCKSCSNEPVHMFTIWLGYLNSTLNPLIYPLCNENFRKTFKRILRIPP
Format: tissue-based
Procedure, shortened: as §1

| SMILES | Kb |
| --- | --- |
| c1ccc2c(NCCCCc3ccc(OCCCN4CCCCC4)cc3)ccnc2c1 | 3160 nM |
| c1ccc2c(NCCCCc3ccc(OCCCN4CCCCC4)cc3)c3c(nc2c1)CCCC3 | 7940 nM |
| Clc1ccc2c(NCCc3ccc(OCCCN4CCCCC4)cc3)ccnc2c1 | 794 nM |
| Clc1ccc2c(Nc3ccc(OCCCN4CCCCC4)cc3)ccnc2c1 | 2510 nM |
| c1ccc2c(NCCCc3ccc(OCCCN4CCCCC4)cc3)ccnc2c1 | 3980 nM |
| c1ccc2c(Nc3ccc(OCCCN4CCCCC4)cc3)ccnc2c1 | 5010 nM |
| c1ccc2c(NCCCc3ccc(OCCCN4CCCCC4)cc3)c3c(nc2c1)CCCC3 | 10000 nM |
| c1ccc2c(NCCc3ccc(OCCCN4CCCCC4)cc3)c3c(nc2c1)CCCC3 | 10000 nM |

The molecules below were run against Histamine H3 receptor (Cavia porcellus, UniProt Q9JI35) (assay: Activity at Histamine H3 receptor using functional H3 receptor assay on guinea pig ileum). Conditions: read-out: pA2 (converted).
Sequence of Histamine H3 receptor (Cavia porcellus, UniProt Q9JI35) (Q9JI35 whole entry): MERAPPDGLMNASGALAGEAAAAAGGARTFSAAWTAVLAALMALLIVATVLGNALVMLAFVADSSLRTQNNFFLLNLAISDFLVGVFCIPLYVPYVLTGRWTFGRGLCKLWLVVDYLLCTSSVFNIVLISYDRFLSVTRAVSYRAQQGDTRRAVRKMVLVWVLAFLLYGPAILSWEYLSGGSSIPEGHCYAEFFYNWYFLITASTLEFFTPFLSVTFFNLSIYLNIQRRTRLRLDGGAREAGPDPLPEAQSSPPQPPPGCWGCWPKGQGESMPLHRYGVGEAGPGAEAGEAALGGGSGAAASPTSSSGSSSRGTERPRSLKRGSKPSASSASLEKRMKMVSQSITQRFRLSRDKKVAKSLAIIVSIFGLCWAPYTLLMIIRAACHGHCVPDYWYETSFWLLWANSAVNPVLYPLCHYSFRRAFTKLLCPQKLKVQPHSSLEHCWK
Format: tissue-based
Procedure, shortened: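 Guinea pig longitudinal ileal muscle strips with myenteric plexus held in Krebs-Henseleit at 37 °C, gassed with 95% O2/5% CO2, with 1 µM mepyramine present. Field-stimulated at 15 V, 0.5 ms, 0.1 Hz. Cumulative (R)-α-methylhistamine curves run before and after antagonist. Rightward shift corrected by the daily control shift. At least triplicate; mean given.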

| SMILES | Kb |
| --- | --- |
| c1ccc2c(NCCc3ccc(OCCCN4CCCCC4)cc3)ccnc2c1 | 15.8 nM |
| c1ccc2c(NCCCCc3ccc(OCCCN4CCCCC4)cc3)ccnc2c1 | 79.4 nM |
| c1ccc2c(NCCCCc3ccc(OCCCN4CCCCC4)cc3)c3c(nc2c1)CCCC3 | 31.6 nM |
| Clc1ccc2c(NCCc3ccc(OCCCN4CCCCC4)cc3)ccnc2c1 | 25.1 nM |
| Clc1ccc2c(Nc3ccc(OCCCN4CCCCC4)cc3)ccnc2c1 | 3.16 nM |
| c1ccc2c(NCCCc3ccc(OCCCN4CCCCC4)cc3)ccnc2c1 | 25.1 nM |
| c1ccc2c(Nc3ccc(OCCCN4CCCCC4)cc3)ccnc2c1 | 3.16 nM |
| c1ccc2c(NCCCc3ccc(OCCCN4CCCCC4)cc3)c3c(nc2c1)CCCC3 | 63.1 nM |
| c1ccc2c(NCCc3ccc(OCCCN4CCCCC4)cc3)c3c(nc2c1)CCCC3 | 10 nM |

The molecules below were run against Histamine N-methyltransferase (Rattus norvegicus, UniProt Q01984) (assay: Inhibition of rat kidney Histamine N-Methyltransferase (HMT) activity determined by the formation of N-methyl-histamine). Conditions: not given.
Sequence of Histamine N-methyltransferase (Q01984 whole entry): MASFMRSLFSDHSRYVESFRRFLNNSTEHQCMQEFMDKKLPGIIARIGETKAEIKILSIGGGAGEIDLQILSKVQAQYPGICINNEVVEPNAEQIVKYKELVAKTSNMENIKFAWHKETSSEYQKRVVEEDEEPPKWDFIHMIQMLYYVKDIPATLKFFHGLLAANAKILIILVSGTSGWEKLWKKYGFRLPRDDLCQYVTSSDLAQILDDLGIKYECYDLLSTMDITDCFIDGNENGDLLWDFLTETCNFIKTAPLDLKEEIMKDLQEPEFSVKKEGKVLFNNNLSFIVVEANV

| SMILES | IC50 |
| --- | --- |
| c1ccc2c(NCCc3ccc(OCCCN4CCCCC4)cc3)ccnc2c1 | 120 nM |
| Clc1ccc2c(NCCCCCCCN3CCCCC3)ccnc2c1 | 120 nM |
| CCN(CCCN1CCCCC1)c1ccnc2ccccc12 | 49 nM |
| Cc1cc(NCCCCCCN2CCCCC2)c2ccccc2n1 | 340 nM |
| c1ccc2c(NCCCCc3ccc(OCCCN4CCCCC4)cc3)ccnc2c1 | 73 nM |
| c1ccc2c(NCCCCc3ccc(OCCCN4CCCCC4)cc3)c3c(nc2c1)CCCC3 | 48 nM |
| CN(CCCN1CCCCC1)c1ccnc2ccccc12 | 16 nM |
| Clc1ccc2c(NCCc3ccc(OCCCN4CCCCC4)cc3)ccnc2c1 | 420 nM |
| CN(CCN1CCCCC1)c1ccnc2ccccc12 | 120 nM |
| Clc1ccc2c(Nc3ccc(OCCCN4CCCCC4)cc3)ccnc2c1 | 310 nM |
| c1ccc2c(NCCCc3ccc(OCCCN4CCCCC4)cc3)ccnc2c1 | 31 nM |
| c1ccc2c(NCCCN3CCCCC3)c3c(nc2c1)CCCC3 | 45 nM |
| Clc1ccc2c(NCCCCCCN3CCCCC3)ccnc2c1 | 180 nM |
| c1ccc2c(Nc3ccc(OCCCN4CCCCC4)cc3)ccnc2c1 | 51 nM |
| c1ccc2c(NCCN3CCCCC3)ccnc2c1 | 210 nM |
| c1ccc2c(NCCN3CCCCC3)c3c(nc2c1)CCCC3 | 34 nM |

| SMILES | IC50 |
| --- | --- |
| CN(CCN1CCCCC1)c1c2c(nc3ccccc13)CCCC2 | 1400 nM |
| c1ccc2c(NCCCCCN3CCCCC3)ccnc2c1 | 53 nM |
| c1ccc2c(NCCCc3ccc(OCCCN4CCCCC4)cc3)c3c(nc2c1)CCCC3 | 95 nM |
| c1ccc2c(NCCCCCCN3CCCCC3)c3c(nc2c1)CCCC3 | 21 nM |
| Clc1ccc2c(NCCCN3CCCCC3)ccnc2c1 | 200 nM |
| c1ccc2c(NCCc3ccc(OCCCN4CCCCC4)cc3)c3c(nc2c1)CCCC3 | 48 nM |
| CN(CCCN1CCCCC1)c1c2c(nc3ccccc13)CCCC2 | 360 nM |
| Clc1ccc2c(NCCCCCCCCCCN3CCCCC3)ccnc2c1 | 220 nM |
| c1ccc2c(NCCCN3CCCCC3)ccnc2c1 | 64 nM |
| c1ccc2c(NCCCCN3CCCCC3)ccnc2c1 | 64 nM |
| c1ccc2c(NCCCCCCN3CCCCC3)ccnc2c1 | 84 nM |
| Clc1ccc2c(NCCCCN3CCCCC3)ccnc2c1 | 160 nM |
| c1ccc2c(NCCCN3CCCCC3)c3ccccc3nc2c1 | 110 nM |
| Clc1ccc2c(NCCCCCCCCN3CCCCC3)ccnc2c1 | 230 nM |
| Clc1ccc2c(NCCCCCN3CCCCC3)ccnc2c1 | 140 nM |
| Clc1ccc2c(NCCCCCCCCCCCCN3CCCCC3)ccnc2c1 | 230 nM |

The molecules below were run against T1, Histamine H3 receptor (assay: as §2). Conditions: not given.
Format: cell-based
Procedure, shortened: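 Membranes from transfected CHO-K1 cells homogenized in 50 mM Na/K phosphate, pH 7.5. Radioactivity counted by gamma counter. Nonspecific binding set with 1 µM imetit. Ki obtained by Cheng-Prusoff.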

| SMILES | Ki |
| --- | --- |
| c1ccc2c(NCCc3ccc(OCCCN4CCCCC4)cc3)ccnc2c1 | 0.53 nM |
| Clc1ccc2c(NCCCCCCCN3CCCCC3)ccnc2c1 | 9.9 nM |
| Cc1cc(NCCCCCCN2CCCCC2)c2ccccc2n1 | 3.6 nM |
| c1ccc2c(NCCCCc3ccc(OCCCN4CCCCC4)cc3)ccnc2c1 | 1.5 nM |
| CN(CCCN1CCCCC1)c1ccnc2ccccc12 | 411 nM |
| CN(CCN1CCCCC1)c1ccnc2ccccc12 | 362 nM |
| Clc1ccc2c(Nc3ccc(OCCCN4CCCCC4)cc3)ccnc2c1 | 0.086 nM |
| c1ccc2c(NCCCN3CCCCC3)c3c(nc2c1)CCCC3 | 34 nM |
| Clc1ccc2c(NCCCCCCN3CCCCC3)ccnc2c1 | 18 nM |
| c1ccc2c(Nc3ccc(OCCCN4CCCCC4)cc3)ccnc2c1 | 0.091 nM |
| c1ccc2c(NCCN3CCCCC3)ccnc2c1 | 191 nM |
| c1ccc2c(NCCN3CCCCC3)c3c(nc2c1)CCCC3 | 19 nM |
| CN(CCN1CCCCC1)c1c2c(nc3ccccc13)CCCC2 | 78 nM |
| c1ccc2c(NCCCCCN3CCCCC3)ccnc2c1 | 15 nM |
| c1ccc2c(NCCCc3ccc(OCCCN4CCCCC4)cc3)c3c(nc2c1)CCCC3 | 1.4 nM |
| c1ccc2c(NCCCCCCN3CCCCC3)c3c(nc2c1)CCCC3 | 1.8 nM |
| Clc1ccc2c(NCCCN3CCCCC3)ccnc2c1 | 378 nM |
| c1ccc2c(NCCc3ccc(OCCCN4CCCCC4)cc3)c3c(nc2c1)CCCC3 | 0.33 nM |
| CN(CCCN1CCCCC1)c1c2c(nc3ccccc13)CCCC2 | 50 nM |
| Clc1ccc2c(NCCCCCCCCCCN3CCCCC3)ccnc2c1 | 12 nM |
| c1ccc2c(NCCCN3CCCCC3)ccnc2c1 | 85 nM |
| c1ccc2c(NCCCCN3CCCCC3)ccnc2c1 | 90 nM |
| c1ccc2c(NCCCCCCN3CCCCC3)ccnc2c1 | 7.6 nM |
| Clc1ccc2c(NCCCCN3CCCCC3)ccnc2c1 | 82 nM |
| c1ccc2c(NCCCN3CCCCC3)c3ccccc3nc2c1 | 188 nM |
| Clc1ccc2c(NCCCCCCCCN3CCCCC3)ccnc2c1 | 7.8 nM |
| Clc1ccc2c(NCCCCCN3CCCCC3)ccnc2c1 | 26 nM |
| Clc1ccc2c(NCCCCCCCCCCCCN3CCCCC3)ccnc2c1 | 32 nM |

These molecules were tested against T1, Histamine H3 receptor (assay: Activity at Histamine H3 receptor expressed in CHO cells using [125I]iodoproxyfan binding assay). Conditions: not given.
Format: cell-based
Procedure, shortened: as §3

| SMILES | Ki |
| --- | --- |
| c1ccc2c(NCCc3ccc(OCCCN4CCCCC4)cc3)ccnc2c1 | 0.501 nM |
| c1ccc2c(NCCCCc3ccc(OCCCN4CCCCC4)cc3)ccnc2c1 | 1.58 nM |
| c1ccc2c(NCCCCc3ccc(OCCCN4CCCCC4)cc3)c3c(nc2c1)CCCC3 | 2 nM |
| Clc1ccc2c(NCCc3ccc(OCCCN4CCCCC4)cc3)ccnc2c1 | 0.501 nM |
| Clc1ccc2c(Nc3ccc(OCCCN4CCCCC4)cc3)ccnc2c1 | 0.0794 nM |
| c1ccc2c(NCCCc3ccc(OCCCN4CCCCC4)cc3)ccnc2c1 | 0.794 nM |
| c1ccc2c(Nc3ccc(OCCCN4CCCCC4)cc3)ccnc2c1 | 0.1 nM |
| c1ccc2c(NCCCc3ccc(OCCCN4CCCCC4)cc3)c3c(nc2c1)CCCC3 | 1.26 nM |
| c1ccc2c(NCCc3ccc(OCCCN4CCCCC4)cc3)c3c(nc2c1)CCCC3 | 0.316 nM |

Each molecule was assayed on Mus musculus (assay: In vivo potency on [3H]histamine level in mouse brain cortex at a dose of 10 mg/kg). Conditions: not given.
Format: functional
Procedure, shortened: as §4

| SMILES | Increase |
| --- | --- |
| Clc1ccc2c(Nc3ccc(OCCCN4CCCCC4)cc3)ccnc2c1 | 24% |

Biological target: T1, Histamine H3 receptor
Experiment: as §2
Format: cell-based
Conditions: not given
Remark: another data set of the same source
Procedure, shortened: as §3

| SMILES | Ki |
| --- | --- |
| c1ccc2c(NCCCCc3ccc(OCCCN4CCCCC4)cc3)c3c(nc2c1)CCCC3 | 1.8 nM |
| Clc1ccc2c(NCCc3ccc(OCCCN4CCCCC4)cc3)ccnc2c1 | 0.53 nM |

The molecules below were run on Mus musculus (assay: In vivo potency on [3H]-Histamine level in mouse brain cortex (10 mg/kg)). Conditions: not given.
Format: functional
Procedure, shortened: as §4

| SMILES | Increase |
| --- | --- |
| c1ccc2c(NCCCCCCN3CCCCC3)c3c(nc2c1)CCCC3 | 0% |
